The source made the active and inactive calls. The calls are words filed in the database; no cut-off is given here.
Columns and labels:
[1] = biological target: Heat shock protein beta-1 (Homo sapiens) (UniProt P04792); assay: Inhibition of heat shock protein 27 in human LNCaP cells assessed as decrease in AR protein level at 20 uM after 48 hrs by Western blot method; type: cell-based
How it was run: (§1)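 LNCaP cells treated with DMSO or compound for 48 h. Whole-cell extracts probed by Western blot with specific antibodies against AR and β-actin. Three independent experiments.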

[2] = biological target: Heat shock protein beta-1 (Homo sapiens) (UniProt P04792); assay: Inhibition of heat shock protein 27 in human LNCaP cells assessed as decrease in AR protein level at 200 uM after 48 hrs by Western blot method; type: cell-based; how it was run: as §1
Homo sapiens = organism: Homo sapiens; assay: Inhibition of alpha crystallin (unknown origin) assessed as increase in DTT induced insulin aggregation at 10 uM pretreated for 5 mins followed by DTT addition measured after 45 mins
How it was run: (§2)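 Insulin 1 mg/ml stock and alpha-crystallin 5 mg/ml stock mixed in PBS containing compound. Incubated 5 min at 37 °C, then aggregation started with 1 M DTT stock. A400 followed for 45 min at 37 °C. Controls were insulin with or without alpha-crystallin in 0.1% DMSO. Triplicate wells; three independent experiments.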

LNCaP = assay: Growth inhibition of human LNCAP cells after 72 hrs by MTT assay; type: functional, cell-based
How it was run: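 LNCaP cells treated with DMSO or a range of compound concentrations, four replicates each, for 72 h. Viability read by MTT assay.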

[3] = biological target: Heat shock protein beta-1 (Homo sapiens) (UniProt P04792); assay: Inhibition of heat shock protein 27 in human LNCaP cells assessed as decrease in AR protein level at 5 uM after 48 hrs by Western blot method; type: cell-based; how it was run: as §1
[4] = biological target: Heat shock protein beta-1 (Homo sapiens) (UniProt P04792); assay: Inhibition of heat shock protein 27 in human LNCaP cells assessed as decrease in AR protein level after 48 hrs by Western blot method; type: cell-based; how it was run: as §1
[5] = Effect on DTT interaction with insulin at <= 10 uM measured after 45 mins; how it was run: as §2

Heat shock protein beta-1 (Homo sapiens), sequence (P04792 whole entry): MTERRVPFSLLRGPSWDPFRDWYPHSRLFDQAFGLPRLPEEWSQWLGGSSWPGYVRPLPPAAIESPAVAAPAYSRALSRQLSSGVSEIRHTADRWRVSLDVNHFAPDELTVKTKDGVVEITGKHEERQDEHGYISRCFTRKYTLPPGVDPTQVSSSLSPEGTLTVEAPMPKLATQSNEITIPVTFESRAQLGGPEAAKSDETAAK

For `C=C1CC[C@@H]2C(C)(C)CCC[C@@]2(C)[C@@H]1CC/C(C)=C/C(=O)Nc1ccc(C)cc1`, the “AR protein decrease (active/not active)” value [1] was “Active”.

In the case of `C=C1CC[C@@H]2C(C)(C)CCC[C@@]2(C)[C@@H]1CC/C(C)=C/C(=O)Nc1ccc(I)cc1`, the “AR protein decrease (active/not active)” value [1] is reported as “Active”.

In the case of `C[C@@H]1CC[C@@]2(C)C(C(=O)O)=CCC[C@@H]2[C@@]1(C)CCc1ccoc1`, the inhibition [2] is reported as “Active”.

In the case of `C=C1CC[C@@H]2C(C)(C)CCC[C@@]2(C)[C@@H]1CC/C(C)=C/C(=O)Nc1ccc(OC)cc1`, the “AR protein decrease (active/not active)” value [1] is reported as “Active”, the inhibition (Homo sapiens) is reported as “Active” and the IC50 (LNCaP) is reported as 1.73 µM. For the same molecule, the inhibition [3] was “Active”, the inhibition [4] was “Dose-dependent effect” and the Activity [5] was “inactive”.

With `C=C1CC[C@@H]2C(C)(C)CCC[C@@]2(C)[C@@H]1CC/C(C)=C/C(=O)Nc1cccc(Br)c1` the “AR protein decrease (active/not active)” value [1] was “Active”.

For `C=C1CC[C@@H]2C(C)(C)CCC[C@@]2(C)[C@@H]1CC/C(C)=C/C(=O)NCCc1ccccc1`, the “AR protein decrease (active/not active)” value [1] was “Active”.

For `C=C1CC[C@@H]2C(C)(C)CCC[C@@]2(C)[C@@H]1CC/C(C)=C/C(=O)Nc1ccc(C#N)cc1`, the “AR protein decrease (active/not active)” value [1] was “Active”, the inhibition (Homo sapiens) was “Active” and the IC50 (LNCaP) was 9.81 µM. The inhibition [4] was “Dose-dependent effect”.

For `C=C1CC[C@@H]2C(C)(C)CCC[C@@]2(C)[C@@H]1CC/C(C)=C/C(=O)O`, the “AR protein decrease (active/not active)” value [1] was “inactive” and the inhibition [2] was “Active”.

With `C=C1CC[C@@H]2C(C)(C)C(OC(C)=O)CC[C@@]2(C)[C@@H]1CC/C(C)=C/C(=O)O` (stereo partly drawn) the inhibition [2] was “Active”.

— ChEMBL document CHEMBL4024729, “Copalic acid analogs down-regulate androgen receptor and inhibit small chaperone protein” (Bioorg Med Chem Lett, 2017)
